Bioassay records: PubChem, several laboratories
UPR XBP1 act: activators of adaptive XBP1 UPR arm, primary screen, cell-based, CHO-XBP1 luciferase reporter, luminescence, uHTS | IRE1-XBP1 UPR activation; percent of tunicamycin response, DMSO as zero | activation, % at 20 µM | actives 0.33% (n = 330,000) | AID 463104, 2010;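 active = versus positive control, 20 µM dose yields 30% or more activation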
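assay system = CHO-XBP1 luciferase reporter cells | amount = 1000 cells/well | buffer or medium = F12 plus 10% FBS | compound dosing = single point, 20 µM final compound, 1% DMSO | incubation = 16-18 h cell attachment at 37 °C, then 6 h compound exposure | detection = Steady-Glo luminescence read | controls = tunicamycin 10 µg/mL and vehicle-only wells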
Mdm2-MdmX inh: inhibitors of human Mdm2-MdmX association, primary screen, cell-based, luminescence, split luciferase, SaOS-2, uHTS; inhibition, % at 8 µM; Protein Mdm4 (Homo sapiens) + E3 ubiquitin-protein ligase Mdm2 (Homo sapiens), …; SaOS-2 split-luciferase Mdm2/MdmX complementation; actives 3% (n = 330,000); AID 485346, 2010;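 active = inhibition of at least 50% at 8 µM in the primary screen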
Target sequence (O15151 whole entry, looked up): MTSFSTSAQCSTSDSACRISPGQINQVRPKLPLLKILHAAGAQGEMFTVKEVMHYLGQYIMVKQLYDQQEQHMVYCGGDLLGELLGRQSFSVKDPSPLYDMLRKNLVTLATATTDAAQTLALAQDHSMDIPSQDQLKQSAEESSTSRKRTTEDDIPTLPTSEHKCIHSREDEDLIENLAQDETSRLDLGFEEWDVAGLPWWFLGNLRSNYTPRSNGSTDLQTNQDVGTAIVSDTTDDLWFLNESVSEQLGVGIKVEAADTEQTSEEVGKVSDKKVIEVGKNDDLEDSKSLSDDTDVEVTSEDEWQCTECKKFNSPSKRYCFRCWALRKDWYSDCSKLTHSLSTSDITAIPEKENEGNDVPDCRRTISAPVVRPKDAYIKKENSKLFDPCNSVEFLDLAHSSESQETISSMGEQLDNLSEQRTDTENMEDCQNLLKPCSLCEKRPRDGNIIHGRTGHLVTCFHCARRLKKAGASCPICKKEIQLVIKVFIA
Target sequence (Q00987 whole entry, looked up): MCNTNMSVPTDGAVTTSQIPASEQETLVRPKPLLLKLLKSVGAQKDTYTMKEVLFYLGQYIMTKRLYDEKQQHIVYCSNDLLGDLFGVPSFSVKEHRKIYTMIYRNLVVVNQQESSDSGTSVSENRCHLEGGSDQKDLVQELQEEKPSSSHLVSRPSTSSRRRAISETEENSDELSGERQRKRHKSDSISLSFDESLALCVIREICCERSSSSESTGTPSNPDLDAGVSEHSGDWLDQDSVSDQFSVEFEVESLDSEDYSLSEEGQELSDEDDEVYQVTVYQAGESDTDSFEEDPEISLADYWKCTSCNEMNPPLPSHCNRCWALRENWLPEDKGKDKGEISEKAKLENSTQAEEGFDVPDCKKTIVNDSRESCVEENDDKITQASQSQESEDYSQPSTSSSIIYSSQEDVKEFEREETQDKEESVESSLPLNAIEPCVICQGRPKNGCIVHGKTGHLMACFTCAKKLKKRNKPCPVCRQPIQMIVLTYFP
Exocytosis inh: LAMP-1 surface exposure blockers, TALL-104 cells – cell-based, flow cytometry, MLPCN library, primary screen; TALL-104 LAMP-1 surface exposure; cells stimulated with thapsigargin and PMA; inhibition, % at 10 µM; actives 0.66% (n = 360,000); AID 651702, 2012;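 active = inhibition above about 55%, limit read from the data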
ABHD5 PLIN5 PPI: ABHD5-PLIN5 interaction inhibitors, primary screen, cell lysate, split luciferase complementation, luminescence; Perilipin-5 (Homo sapiens) + 1-acylglycerol-3-phosphate O-acyltransferase ABHD5 (Homo …; Split G. princeps luciferase complementation, 4 h; inhibition, % at 4 µM; actives 0.78% (n = 360,000); AID 602281, 2012;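 active = inhibition above the mean inhibition across every tested compound plus 3 SD, cut at about 22% in these data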
UPR CHOP act: activators of apoptotic CHOP UPR arm, primary screen, cell-based, CHO-CHOP luciferase reporter, luminescence, uHTS. UPR activation; percent of tunicamycin response over DMSO baseline. activation, % at 10 µM. actives 0.34% (n = 330,000). AID 449763, 2010;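 active = at 10 µM dose, activation of 40% or more, normalized to positive control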
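System: CHO-CHOP luciferase reporter cell line | Buffer or medium: F12 medium containing 10% fetal bovine serum | Doses: One dose, 10 µM in 0.5% DMSO | Times: 6 h compound exposure at 37 °C after overnight seeding | Signal: Luciferase luminescence | Read-out: % activation vs tunicamycin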
Mdm2 MdmX conf: Mdm2-MdmX complex disruptors, retested hits, confirmation, luminescence, single concentration. shares compounds with Mdm2-MdmX inh. Mdm2-MdmX binding, luminescent assay. inhibition, % at 8 µM. actives 55% (n = 10,000). AID 489028, 2010; in the data active = inhibition above about 40%
Full FLuc ctr: full-length luciferase signal inhibition, confirmation, counter-screen for Mdm2/MdmX interaction inhibitor project, cell-based, single concentration, SaOS-2; shares compounds with Mdm2-MdmX inh; SaOS-2 full-length luciferase counterscreen, luminescence; inhibition, % at 8 µM; actives 77% (n = 6,200); AID 504607, 2011;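 active = mean inhibition at 8 µM reaching about 37%, which flags the compound as non-specific, limit read from the data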;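 also: p53-null SaOS-2 cells with luciferase driven by a doxycycline-inducible promoter; compound on cells about two nights before reading with doxycycline added after day one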
A number is an active result; 0 = inactive; - = not tested or not shown. Shown are actives, neighbours in structure and some others; about 4% of the full set was active somewhere.

SMILES	UPR XBP1 act	Mdm2-MdmX inh	Exocytosis inh	ABHD5 PLIN5 PPI	UPR CHOP act	Mdm2 MdmX conf	Full FLuc ctr
CCOC(=O)c1c(C)n(-c2ccc(C)cc2)c2c(C(C(C)=O)C(=O)O)c(Br)c(O)c(O)c12 (centres undefined)	0	0	0	0	0	-	-
Cc1ccccc1N(Cc1cc(=O)[nH]c2ccccc12)C(=O)C(C)C	0	0	0	0	0	-	-
COc1ccc2nc(N(CCN(C)C)C(=O)c3ccc4ccccc4c3)sc2c1	0	0	0	0	0	-	-
Cc1cc(C(=O)COC(=O)c2ccco2)c(C)n1Cc1ccco1	0	63	0	0	0	82	98
COc1ccc(CCNc2nnc(Sc3nnnn3-c3ccccc3)s2)cc1OC	0	79	0	0	0	70	83
CC(C)(C)N1C(=O)[C@H]2[C@@H](c3ccc(Br)cc3)N3C(=O)N(c4ccc(Br)cc4)C(=O)[C@@]3(Cc3ccccc3)[C@H]2C1=O	0	83	0	0	0	89	0
O=C(Nc1cccc(NC(=O)c2cc([N+](=O)[O-])ccc2Cl)n1)c1cc([N+](=O)[O-])ccc1Cl	0	96	0	0	0	96	50
O=c1cc(-c2ccccc2)[nH]n1-c1nc2ccccc2[nH]1	0	95	0	0	0	0	-
O=C(NC1CC1)c1ccc2nc([C@@H]3O[C@H](CO)[C@H](O)[C@H](O)[C@H]3O)[nH]c2c1	-	-	0	0	-	-	-
COc1ccc(OC)c(-n2nnnc2SCC(=O)Nc2ccc3c(c2)OCCO3)c1	0	82	0	0	0	0	-
CCC(C)n1c(C)nc2c(c1=O)c1nc3ccccc3nc1n2CCC1=CCCCC1 (centres undefined)	0	0	0	0	0	-	-
CN1C(=O)c2cccc3c(S(=O)(=O)Nc4ccccc4F)ccc1c23	0	51	0	0	0	0	-
CCOC(=O)c1ccc(-c2ccc(C3Nc4ccccc4C(=O)N3O)o2)cc1 (centres undefined)	0	72	0	0	0	62	58
Cc1ccc(S(=O)(=O)O/N=C2\CCCc3ccccc32)cc1	0	0	0	0	0	-	-
CC(C)(C)NC(=O)C(OC(=O)c1cccs1)c1ccccc1 (centres undefined)	0	0	0	0	0	-	-
O=C1N=C2SCCN2/C1=C\c1ccc(Cl)cc1	0	52.0	0	0	0	0	-
O=C(CCCO)NC1Cc2ccccc2C1	0	0	0	0	0	-	-
C/C(=N\N=C(N)N)c1ccc(Cl)c(Cl)c1	0	56	0	0	0	0	-
O=C(Nc1nc(-c2ccccn2)cs1)C1COc2ccccc2O1 (centres undefined)	0	64.9	0	0	0	70.7	55.6
CCOc1ccc(S(=O)(=O)N(CC)CC(=O)N2CCCC2)cc1C	0	0	0	0	0	-	-
CCOC(=O)[C@]12CCC=C1N(Cc1ccc(Cl)cc1Cl)C(=O)[C@H](CC(=O)NCc1ccc(OC)c(OC)c1)C2	-	-	0	0	-	-	-
COc1ccc(S(=O)(=O)Nc2ccc(-c3ccc4nnc(C)n4n3)cc2)c(OC)c1	0	71	0	0	0	0	-
CCOc1cccc(C2/C(=C(\O)c3ccc4c(c3)OCCO4)C(=O)C(=O)N2Cc2ccncc2)c1 (centres undefined)	0	0	0	0	0	-	-
COc1cc2c(cc1NC(=O)COc1ccc3ccccc3c1)oc1ccccc12	0	62.4	0	0	0	0	-
Cc1ccc2[nH]c(CN3CCC(CO)(CC4CCCCO4)CC3)c(C)c2c1 (centres undefined)	0	53	0	0	0	0	-
NC1=NC[C@H](c2ccccc2)N1CCCCC1CCCCC1	0	50.8	0	0	0	0	-
CNC(=S)N/N=C/c1ccc(-c2cccc(C(=O)O)c2)o1	0	0	0	0	0	-	-
